Compound activity as filed in PubChem BioAssay.
PERK inh: inhibitors of human PERK kinase | inhibition, % at 5.6 µM | CHO PERK-DD fusion, SEAP luminescence translation reporter | AID 1416 | actives 0.17% (n = 220,000) | Q9NZJ5;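 active means inhibition above the mean inhibition of all tested compounds plus 3 SD, set separately per screening campaign, cut at about 2.9% in these data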;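 further: PERK kinase domain activated by AP20187 dimerizer at 100 nM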
Dynein transport: blocks dynein driven cargo transport along microtubules; 3617.4 mouse cells, GR-EGFP nuclear translocation imaging; test concentration mostly 20 µM; stimulated with dexamethasone, 1 µM; hits give low values; actives 0.47% (n = 220,000); z-score, hits read low; AID 1381;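 active means plate z-score of nuclear minus cytoplasmic receptor signal below a set negative limit, without overly bright fluorescence or cell loss, cut at about -3.5 in these data, passing the limit was not always enough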;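 further: z-score of nuclear minus cytoplasmic ring GR-EGFP intensity difference per well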
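Buffer or medium: tet-free, stripped-serum medium; Also added: dexamethasone, 1.0 µM final; Technique: high-content fluorescence imaging after fixation; Times: 48 h induction, 1 h compound, 30 min dex at 37 °C; Read-out: per-cell GR-EGFP intensity, nucleus versus surrounding cytoplasmic ring, well-averaged.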
Tb hexokinase: blocks Trypanosoma brucei hexokinase 1 activity | actives 0.11% (n = 220,000) | inhibition, % at 10 µM | recombinant TbHK1, G6PDH-coupled NADH A340 | AID 1430;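 active means inhibition of 50% or more in the single-dose primary screen; inactive means inhibition below 50%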
HSV replic up: increases HSV replication in cells | HSV replication augmentation in cells, fold increase | maximum fold increase | actives 0.005% (n = 220,000) | AID 1956; in the data active means maximum fold increase above about 1.5; tested in PC3 cells
Autophagy mod: modulators of autophagy; calls only at 10 µM (by protocol); actives 0.98% (n = 190,000); MEF GFP-LC3 puncta imaging; test concentration mostly 10 µM;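 active means percentage of spot-positive cells more than 3 SD above its plate mean, without a fluorescence outlier flag or 80% toxicity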
HKDC1 inh: blocks human hexokinase HKDC1 activity; Q2TB90; recombinant HKDC1, G6PDH/diaphorase resazurin coupled fluorescence; inhibition, % at 20 µM; actives 0.16% (n = 340,000); AID 493160;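 active means inhibition above about 35% when tested at 20 µM, limit read from the data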
Target sequence (Q2TB90 whole entry, looked up): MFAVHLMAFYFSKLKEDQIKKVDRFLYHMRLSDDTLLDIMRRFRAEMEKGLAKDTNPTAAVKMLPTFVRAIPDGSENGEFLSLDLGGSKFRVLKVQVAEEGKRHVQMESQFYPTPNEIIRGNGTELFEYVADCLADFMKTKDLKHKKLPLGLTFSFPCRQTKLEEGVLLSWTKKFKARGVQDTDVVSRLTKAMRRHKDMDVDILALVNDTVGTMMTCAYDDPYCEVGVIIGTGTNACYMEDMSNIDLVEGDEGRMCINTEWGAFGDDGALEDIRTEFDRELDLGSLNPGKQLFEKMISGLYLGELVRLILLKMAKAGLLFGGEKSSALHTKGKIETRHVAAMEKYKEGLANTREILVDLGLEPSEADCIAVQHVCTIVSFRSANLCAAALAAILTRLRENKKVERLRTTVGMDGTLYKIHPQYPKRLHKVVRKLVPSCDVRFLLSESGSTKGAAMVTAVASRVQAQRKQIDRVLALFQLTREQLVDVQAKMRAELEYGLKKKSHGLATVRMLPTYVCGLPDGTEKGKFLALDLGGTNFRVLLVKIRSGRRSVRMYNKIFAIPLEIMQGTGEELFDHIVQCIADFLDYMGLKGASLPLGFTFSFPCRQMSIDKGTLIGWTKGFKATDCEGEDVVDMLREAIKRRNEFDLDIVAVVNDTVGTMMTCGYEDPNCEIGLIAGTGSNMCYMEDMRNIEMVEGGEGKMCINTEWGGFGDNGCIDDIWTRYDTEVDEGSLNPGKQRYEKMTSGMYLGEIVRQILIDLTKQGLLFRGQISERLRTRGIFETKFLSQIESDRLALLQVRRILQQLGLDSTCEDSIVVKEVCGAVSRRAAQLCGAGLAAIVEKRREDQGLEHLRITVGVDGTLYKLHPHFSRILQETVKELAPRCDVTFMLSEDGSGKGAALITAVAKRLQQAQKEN
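Assay system: recombinant HKDC1 hexokinase; detection: coupled resazurin fluorescence, excitation 525 nm, emission 613 nm; benchmarks: DMSO-plus-enzyme-mix negative control, buffer-substituted positive control; compound dosing: single 20 µM dose; schedule: 90 min at room temperature in dark; also added: glucose plus 1 mM ATP as hexokinase substrates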
HKDC1 act conf: HKDC1 (human) activation, single-dose confirmed. recombinant HKDC1, G6PDH/diaphorase resazurin fluorescence; hits give low values. actives 14% (n = 740). inhibition, % at 20 µM. shares compounds with HKDC1 inh. AID 504708;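 active means inhibition at or below a set negative limit, negative inhibition meaning the enzyme was activated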
Numbers stand for hits. Rows were chosen to be rich in hits. Some 1.2% of all compounds tested hit in one or more screens of this group.

How did Cc1c([N+](=O)[O-])c(C/C=N/O)nn1C do in these assays?
PERK inh: inactive; Dynein transport: inactive; Tb hexokinase: inactive; HSV replic up: inactive; HKDC1 inh: inactive

How did COc1ccc(C(=O)c2coc3c2C(=O)C(=O)c2ccccc2-3)cc1 do in these assays?
PERK inh: inactive; Dynein transport: inactive; Tb hexokinase: inactive; HSV replic up: inactive; HKDC1 inh: 61; HKDC1 act conf: inactive

Results for COC(=O)c1nn(-c2ccc(OC)cc2)c(=O)cc1O ?
PERK inh: inactive; Dynein transport: inactive; Tb hexokinase: inactive; HSV replic up: inactive; Autophagy mod: inactive; HKDC1 inh: inactive

Results for CCc1nc2c(c(=O)c3ccccc3n2C)c(=O)n1-c1ccc(F)cc1 ?
PERK inh: inactive; Dynein transport: inactive; Tb hexokinase: inactive; HSV replic up: inactive; Autophagy mod: inactive; HKDC1 inh: 48; HKDC1 act conf: inactive

How did CC1(C)Cc2c(c(N3CCOCC3)nc3sc4c(NCC5CCCO5)nnnc4c23)CS1 (configuration not stated) do in these assays?
PERK inh: inactive; Dynein transport: inactive; Tb hexokinase: inactive; HSV replic up: inactive; HKDC1 inh: 45; HKDC1 act conf: inactive

Results for CC1COCC(C)N1C1=C(Cl)C(=O)c2ccccc2C1=O (configuration not stated) ?
HKDC1 inh: 38; HKDC1 act conf: inactive

What do the screens show for `COc1cc(/C=C2\SC(c3ccccc3)=NC2=O)cc(Cl)c1O`?
PERK inh: inactive; Dynein transport: inactive; Tb hexokinase: inactive; HSV replic up: inactive; Autophagy mod: inactive; HKDC1 inh: 49; HKDC1 act conf: inactive

Results for CN1CCN(C2=C(Cl)C(=O)c3ccccc3C2=O)CC1 ?
HKDC1 inh: 44; HKDC1 act conf: inactive

How did Fc1cc(F)c(F)c(SCn2cc(Br)cn2)c1F do in these assays?
HKDC1 inh: inactive

How did Cc1nc2c(c(=O)c3ccccc3n2C)c(=O)n1-c1ccccc1 do in these assays?
PERK inh: inactive; Dynein transport: inactive; Tb hexokinase: inactive; HSV replic up: inactive; HKDC1 inh: 51; HKDC1 act conf: inactive

Results for O=C(c1ccccc1)c1coc2c1C(=O)c1ccccc1C2=O ?
PERK inh: inactive; Dynein transport: inactive; Tb hexokinase: inactive; HSV replic up: inactive; Autophagy mod: inactive; HKDC1 inh: inactive

How did CC1SCC(NC(=O)c2cccc(Cl)c2)CS1 (configuration not stated) do in these assays?
PERK inh: inactive; Dynein transport: inactive; Tb hexokinase: inactive; HSV replic up: inactive; HKDC1 inh: inactive

What do the screens show for `Cc1cccc(/C=C/C(=O)c2ccc([N+](=O)[O-])o2)c1`?
HKDC1 inh: 50; HKDC1 act conf: inactive

How did CN(C)/C=C1\Oc2ccc3ccccc3c2C1=O do in these assays?
PERK inh: inactive; Dynein transport: inactive; Tb hexokinase: inactive; Autophagy mod: inactive; HKDC1 inh: inactive

Results for CC1(C)CSC(C)(C)C(=O)N1 ?
HKDC1 inh: inactive

Results for O=C(Nc1ccc(Cl)c(Cl)c1)Nc1nnc(-c2ccncc2)s1 ?
PERK inh: inactive; Dynein transport: inactive; Tb hexokinase: inactive; HSV replic up: inactive; Autophagy mod: inactive; HKDC1 inh: 41; HKDC1 act conf: inactive

What do the screens show for `O=C1C(Cl)=C(N2CCC(C(=O)O)CC2)C(=O)c2ccccc21`?
PERK inh: inactive; Dynein transport: inactive; Tb hexokinase: inactive; HSV replic up: inactive; HKDC1 inh: 50; HKDC1 act conf: inactive

How did CC1CC(C)CN(C(=O)CN(C)S(=O)(=O)c2ccc3c(c2)c(=O)n(C)c(=O)n3C)C1 (configuration not stated) do in these assays?
HKDC1 inh: inactive

What do the screens show for `Cc1ccc(S(=O)(=O)N2CCN(C(=O)c3cc4c(s3)CCCC4)CC2)cc1`?
HKDC1 inh: inactive

How did COC(=O)C1CCN(C(=O)[C@H](C)NC(=O)C2CC(=O)N(c3ccc(F)cc3)C2)CC1 (some centres not stated) do in these assays?
HKDC1 inh: inactive

Results for COc1cc(SC#N)ccc1N=Cc1c(C)[nH]n(-c2ccc(Cl)cc2)c1=O ?
PERK inh: inactive; Dynein transport: inactive; Tb hexokinase: inactive; HSV replic up: inactive; Autophagy mod: active; HKDC1 inh: inactive; HKDC1 act conf: -38

Results for CNc1nnc(SCC(=O)N2c3ccccc3NC(=O)CC2C)s1 (configuration not stated) ?
HKDC1 inh: inactive

Results for Cc1ccc(S(=O)(=O)N2CCOCC2)cc1NC(=O)COC(=O)CNC(=O)c1ccc(Cl)cc1Cl ?
HKDC1 inh: inactive

How did Cc1ccc(Cn2ncc(Cl)c(Cl)c2=O)cc1 do in these assays?
PERK inh: inactive; Dynein transport: inactive; Tb hexokinase: inactive; HSV replic up: inactive; Autophagy mod: inactive; HKDC1 inh: inactive

What do the screens show for `Oc1ccc(O)c(Cc2nc3ccccc3[nH]2)c1`?
PERK inh: inactive; Dynein transport: inactive; Tb hexokinase: inactive; HSV replic up: inconclusive; Autophagy mod: inactive; HKDC1 inh: 54; HKDC1 act conf: inactive

Results for CCOC(=O)c1c2ccc(OCC(=O)N/N=C/c3ccccc3C(F)(F)F)cc2n2ccccc12 ?
PERK inh: inactive; Dynein transport: inactive; Tb hexokinase: inactive; HSV replic up: inactive; Autophagy mod: inactive

How did COc1ccc(CN2CCn3nc(C(=O)NC(C)C)cc3C2=O)cc1 do in these assays?
PERK inh: inactive; Dynein transport: inactive; Tb hexokinase: inactive; HSV replic up: inactive; Autophagy mod: inactive; HKDC1 inh: inactive; HKDC1 act conf: inactive

What do the screens show for `c1ccc2c(c1)OCC(c1csc3ncnc(N4CCCCC4)c13)O2` (configuration not stated)?
PERK inh: inactive; Dynein transport: inactive; Tb hexokinase: inactive; HSV replic up: inactive; Autophagy mod: inactive; HKDC1 inh: inactive

How did Cc1cc2c(N)cccc2nn1 do in these assays?
PERK inh: inactive; Dynein transport: inactive; Tb hexokinase: inactive; HSV replic up: inactive; Autophagy mod: inactive; HKDC1 inh: 35; HKDC1 act conf: inactive

What do the screens show for `CN(C(=O)c1cccc(NC(=O)Cc2ccc(NC(=O)C3CCCN(S(=O)(=O)c4cccc([N+](=O)[O-])c4)C3)cc2)c1)C1CCC1` (configuration not stated)?
HKDC1 inh: inactive

What do the screens show for `O=C1C(=O)c2c(ccc3ccccc23)-c2ccccc21`?
HKDC1 inh: inactive; HKDC1 act conf: inactive

Results for CCc1nn(CC(=O)N2CCN(c3ccc(F)cc3)CC2)c(=O)c2cc3occc3n12 ?
HKDC1 inh: inactive

Results for Cc1ccc(-n2c3nc(=O)[nH]c(=O)c-3cc3cc([N+](=O)[O-])ccc32)cc1C ?
PERK inh: inactive; Dynein transport: inactive; Tb hexokinase: inactive; HSV replic up: inactive; Autophagy mod: inactive; HKDC1 inh: 61; HKDC1 act conf: inactive

Results for Cc1cc(NCCN2CCOCC2)n2nc(C)c(-c3ccccc3)c2n1 ?
PERK inh: inactive; Dynein transport: inactive; Tb hexokinase: inactive; HSV replic up: inactive; Autophagy mod: inactive; HKDC1 inh: inactive

What do the screens show for `COc1cc(C(=O)COC(=O)c2ccncc2)cc(OC)c1OC`?
HKDC1 inh: inactive
